Compound activity deposited in PubChem BioAssay by several laboratories.
Compounds with a hit are over-represented: about 2.4% of the library has one in this group of screens.
ROMK mod: ROMK potassium channel modulators, primary screen, cell-based, thallium flux, MLSMR library | ATP-sensitive inward rectifier potassium channel 1 (Homo sapiens), P48048 | B-score at 10 µM | Tet-inducible ROMK, thallium flux fluorescence; actives lie on both sides | actives 2% (n = 130,000);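 active = signal ratio slope over the read window, or its plate-corrected B-score, at least 3 SD from the plate mean, either direction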;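 also: B-score of the F/F0 ratio slope over 7 to 12 s after thallium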
Target sequence (P48048 whole entry, looked up): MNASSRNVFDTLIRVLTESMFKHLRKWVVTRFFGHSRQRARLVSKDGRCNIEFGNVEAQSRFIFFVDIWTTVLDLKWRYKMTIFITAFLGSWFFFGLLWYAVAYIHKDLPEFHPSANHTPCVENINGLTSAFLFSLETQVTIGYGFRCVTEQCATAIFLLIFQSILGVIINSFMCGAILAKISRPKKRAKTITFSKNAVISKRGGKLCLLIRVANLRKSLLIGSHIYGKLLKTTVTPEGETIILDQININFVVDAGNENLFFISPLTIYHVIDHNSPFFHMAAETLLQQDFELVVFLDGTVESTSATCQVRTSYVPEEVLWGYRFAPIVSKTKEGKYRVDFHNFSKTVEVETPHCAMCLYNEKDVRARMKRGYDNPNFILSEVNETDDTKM
MT stabilize HCS: microtubule stabilizers in HeLa cells, primary screen, imaging, high-content imaging. AID 2205, 2009. HeLa tubulin immunostaining HCS, 24 h; share of cells brighter than vehicle mean+2SD. actives 0.83% (n = 200,000). % tubulin-high responders, % at 10 µM;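 active = plate Z-score above 3 for both tubulin-high and condensed-nucleus cell shares, with cell loss under 80%, at 10 µM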;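 also: anti alpha tubulin signal scored within the nucleus-defined area of each cell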
Insulin prom inh: inhibitors of insulin promoter-driven GFP, primary screen, imaging, TRM-6 cells (human fetal islet line), eGFP reporter, cell count; inhibition, % at 2 µM; actives 0.9% (n = 130,000); reporter expression induced with tamoxifen;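 active = inhibition above the mean plus 3 SD, with well images judged a real hit on visual review, cut at about 60% in these data, passing the limit was not always enough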
HSV replic up: enhancers of HSV replication in host cells, fold increase, host cell viability | HSV replication augmentation in cells | actives 0.005% (n = 220,000) | AID 1956, 2009 | maximum fold increase; in the data active = maximum fold increase above about 1.5; tested in PC3 cells
bCat nuc transl: modulators of beta-catenin nuclear translocation, primary screen, imaging, HeLa cells, immunofluorescence, high-content; nuclear translocation activity, % at 5 µM; actives 0.3% (n = 190,000); AID 1665, 2009;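 active = nuclear translocation activity above 50% at 5 µM, with a well cell count of 50 or more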;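 also: per-cell ratio of nuclear to cytoplasmic median beta-catenin stain intensity; plate controls were DMSO negative control for no effect and GSK-3 inhibitor IX positive control for full effect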
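Assay system: human HeLa cells, native beta-catenin; doses: 5 µM primary, 0.02–20 µM confirmation; incubation: compound treatment 24 h, 37°C, 5% CO2; technique: fluorescence imaging of beta-catenin antibody stain plus DAPI; measure: % activation, nuclear-to-cytoplasmic median beta-catenin signal ratio per cell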
An asterisk follows results filed as active; i = inactive; ? = inconclusive; · = not tested or not shown.

SMILES	ROMK mod	MT stabilize HCS	Insulin prom inh	HSV replic up	bCat nuc transl
CCOc1ccc(C(=O)c2ccc(OCC)c(N)c2)cc1N	·	53.0*	·	i	5.2
CC1=NN(C(=O)COc2ccc(C)c(C)c2)C(O)(c2ccccc2)C1 (stereo unspecified)	0.139	4.4	-26.7	i	0.1
CN1Cc2cc(C(=O)c3cc(Cl)cc(CSc4ncccn4)c3O)cnc2NC1=O	·	20.1*	·	i	67.1*
O=C(/C=C/c1ccoc1)c1ccccc1O	-1.23	4.5	-35.1	i	·
Cc1ccc2nc(-c3cccc(N)c3)[nH]c2c1	·	1.4	80.0*	i	-0.9
CCNc1ccc(C(=O)OCC)cc1NC(=O)c1cccc(S(=O)(=O)N(C)c2ccccc2)c1	·	4.7	·	i	-3.8
CCCn1cc(NC(=O)c2cc(-c3ccccc3)on2)cn1	5.58*	3.1	15.4	i	·
Cc1ccc(C#CC[N+]2(C)CCCCC2)cc1	·	·	·	i	1.6
N#CC1=C(SCC(=O)c2ccc(Cl)cc2)NC2=C(C(=O)CCC2)C1c1ccco1 (stereo unspecified)	0.0954	·	·	i	83.2*
CCOC(=O)c1sc2nc3c(cc2c1N)COC(C)(C)C3	0.0341	4.4	81.2*	i	-0.4
O=C(NCc1cccnc1)c1ccccc1NS(=O)(=O)c1ccc(F)cc1F	·	·	·	i	0.7
O=C1CCN(S(=O)(=O)c2ccccc2)CCN1CCOCc1ccc(F)cc1	·	·	·	i	70.0*
Cn1c(-c2ccc(F)cc2)cnc1NCc1ccccc1	-1.29	8.5	-21.1	i	0.6
O=C(NC(=S)Nc1ccc(C(F)(F)F)cc1)c1csnn1	7.43*	4.4	·	i	-0.4
CCNc1nc(C23CC4CC(CC(C4)C2)C3)cs1	0.568	3.5	13.3	i	·
CCOc1ccc(/C=N/OCC(=O)Nc2ccc(OCc3ccccc3)cc2)cc1OC	-0.709	2.5	-56.7	i	-2.3
CCCCN(CC)C(=O)Cn1c(=O)sc2ccccc21	·	2.8	-250.0	i	-1.7
CC(C)Oc1cccc(C(=O)NC(=S)Nc2ccccc2)c1	·	3.0	16.7	i	-3.5
Fc1ccc(COc2ccc3ccccc3c2CNc2nn[nH]n2)cc1	-0.087	3.9	·	i	9.4
CCNC(=S)N/N=C/c1cccc(C)c1	·	2.9	25.0	i	-1.0
Cc1c(/C=N\NC(=O)C2COc3ccccc3O2)c2ccccc2n1C (stereo unspecified)	·	5.9	·	i	57.7*
CC(C)NC(=S)NNc1nc2ccccc2s1	-0.0585	6.2	·	i	-0.2
CC(NC(=O)CN1CCc2ccccc21)c1ccccc1 (stereo unspecified)	-0.491	7.0	2.9	i	-1.3
CN(c1ccccc1)S(=O)(=O)c1ccc(NC(=S)NC(=O)C2CC2)cc1	0.602	2.6	-15.4	i	0.4
COc1ccc(S(=O)(=O)Nc2cc3c(cc2C(C)=O)OCO3)cc1	3.93	41.7*	·	i	0.9
SMILES	ROMK mod	MT stabilize HCS	Insulin prom inh	HSV replic up	bCat nuc transl
C/C(=N\NC(=O)c1c(Cl)c(C)nn1C)c1cccc(NC(=O)COc2ccccc2)c1	4.11*	3.0	·	?	0.2
Cc1nn(C(=O)c2ccco2)c(C)c1Sc1ccc(Cl)cc1	0.422	2.2	·	i	·
O=C(OCn1ncc(Br)c(Br)c1=O)c1ccc(F)cc1	-3.47*	1.3	-185.7	i	5.9
O=C(c1ccccc1)c1ccc2nc[nH]c2c1	·	2.1	94.6*	i	-2.0
COc1ccc(N2C(=O)NC(NC(=O)c3cccnc3)(C(F)(F)F)C2=O)cc1 (stereo unspecified)	·	6.6	·	i	-2.9
COC(=O)c1ccc(S(=O)(=O)c2ccccc2)c(N)c1	·	2.4	-35.7	i	-4.8
Cc1c(Cc2ccccc2)sc(/N=C/c2ccc3ccccc3c2)c1C(N)=O	1.23	19.2*	3.6	i	100.7*
O=C(NC(=S)Nc1ccccc1)c1csnn1	·	2.7	20.6	i	-0.6
Cc1ccc(NC(=S)c2nc3ccccc3[nH]2)cc1	·	1.5	80.7*	i	9.3
COc1ccc(O)c(C(=O)c2cnc3nc4ccccc4n3c2)c1	0.354	28.2*	-42.9	i	75.5*
CCn1c2ccccc2c2cc(NC(=O)c3cccc([N+](=O)[O-])c3C)ccc21	0.676	14.4*	46.7	i	-1.7
CCOC(=O)c1c(NC(=O)C2C3C=CC(C3)C2C(=O)O)sc2c1CC(C)CC2 (stereo unspecified)	2.2	3.2	35.0	i	0.3
O=C(CN1C(=O)CSc2cc(S(=O)(=O)N3CCCCCC3)ccc21)NCCc1ccccc1	-5.51*	2.7	-61.1	i	3.1
Clc1ccc(CN2C3=NCCCN3c3ccccc32)cc1Cl	-2.78	1.7	·	i	-0.1
O=C(Nc1ccc2c(c1)OCO2)OCc1ccccc1	·	0.8	100.0*	i	5.5
O=C(Cc1ccccc1)Nc1nc(-c2cccc([N+](=O)[O-])c2)cs1	·	5.2	·	i	-1.6
CCOC(=O)CSC1=C(C#N)C(c2ccc3c(c2)OCO3)CC(=O)N1 (stereo unspecified)	-0.553	49.4*	31.0	i	-0.9
CCN(C(=O)c1cn(C)c(=O)c2cc(OC)c(OC)cc12)c1ccccc1C	·	3.0	81.0*	i	-0.4
Cc1ccc(C(=O)C2=C(O)C(=O)N(c3ncccn3)C2c2ccc(Cl)cc2)o1 (stereo unspecified)	0.0362	3.3	80.0*	i	-1.6
Cc1cccc(C(C)(C)C)c1OCCn1ccnc1	·	12.6	89.0*	i	-0.7
O=C1Nc2ccc(F)cc2C12Nc1ccccc1-c1nnc(SCc3ccccc3)nc1O2 (stereo unspecified)	·	5.0	75.0*	i	·
Cc1snc(S(=O)(=O)Cc2ccccc2Cl)c1C#N	·	2.5	37.8	i	-1.8
CCCOC(=O)c1c(NC(=O)C2C3C=CC(C3)C2C(=O)O)sc2c1CCC(C)C2 (stereo unspecified)	3.46*	1.1	·	i	4.2
CCOc1ccc(NC(=O)/C=C/c2ccccc2)c([N+](=O)[O-])c1	0.419	24.2*	·	i	9.8
C(=N\Nc1ncnc2ccccc12)/c1ccccc1	0.0327	2.1	77.8*	i	0.1
SMILES	ROMK mod	MT stabilize HCS	Insulin prom inh	HSV replic up	bCat nuc transl
CCOC(=O)c1oc2ccccc2c1NC(=O)c1cccc(OC)c1	·	5.5	-30.8	i	-0.6
CSc1ncccc1C(=O)OCC(=O)C(C)(C)C	-0.405	1.7	41.7	i	-0.7
CC(C)Oc1ccccc1C1CC(=O)Nc2cc3c(cc21)OCO3 (stereo unspecified)	0.115	20.6*	-300.0	i	-2.5
Cc1ccc(-n2c(=O)cc(N3CC(C)CC(C)C3)[nH]c2=O)cc1 (stereo unspecified)	·	4.9	72.7*	i	0.1
COc1cccc(C(=O)C2CCCN(Cc3cn(CC(N)=O)c4ccccc34)C2)c1 (stereo unspecified)	0	3.7	-5.6	i	-0.9
CCc1ccc(/C=N/NC(=O)c2cc(-c3ccccc3OC)nc3ccccc23)s1	0.528	1.3	·	i	1.7
